From ChEMBL document CHEMBL1955726, “Novel Rho kinase inhibitors with anti-inflammatory and vasodilatory activities” (J Pharmacol Exp Ther, 2007)
The source made the active and inactive calls. The calls are words filed in the database; no cut-off is given here.

Legend:
[1] = molecular target: RAC-gamma serine/threonine-protein kinase (Homo sapiens, UniProt Q9Y243); experiment: Inhibition of AKT3
[2] = molecular target: Serine/threonine-protein kinase PLK1 (Homo sapiens, UniProt P53350); experiment: Inhibition of PLK
Serine/threonine-protein kinase PLK1, sequence (P53350 whole entry): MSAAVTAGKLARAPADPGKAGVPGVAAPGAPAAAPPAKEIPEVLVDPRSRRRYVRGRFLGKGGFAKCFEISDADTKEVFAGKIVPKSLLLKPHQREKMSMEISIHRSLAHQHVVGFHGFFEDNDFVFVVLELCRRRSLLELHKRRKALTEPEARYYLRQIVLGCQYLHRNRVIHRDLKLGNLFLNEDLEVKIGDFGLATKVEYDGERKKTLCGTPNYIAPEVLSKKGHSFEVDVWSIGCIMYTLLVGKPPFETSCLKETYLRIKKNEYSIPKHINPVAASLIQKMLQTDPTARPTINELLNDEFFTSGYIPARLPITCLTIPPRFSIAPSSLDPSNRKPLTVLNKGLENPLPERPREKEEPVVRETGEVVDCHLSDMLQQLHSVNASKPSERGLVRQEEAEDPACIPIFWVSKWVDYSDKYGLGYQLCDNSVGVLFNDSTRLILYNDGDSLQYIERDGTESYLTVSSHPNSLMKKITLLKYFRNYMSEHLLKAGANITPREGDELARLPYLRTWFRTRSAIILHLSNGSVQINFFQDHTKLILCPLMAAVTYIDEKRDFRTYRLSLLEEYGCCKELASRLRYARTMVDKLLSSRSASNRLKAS

[3] = molecular target: Cyclin-dependent kinase 2 (Homo sapiens, UniProt P24941); experiment: Inhibition of CDK2
[4] = molecular target: Ribosomal protein S6 kinase alpha-1 (Homo sapiens, UniProt Q15418); experiment: Inhibition of RSK1
[5] = molecular target: Glycogen synthase kinase-3 alpha (Homo sapiens, UniProt P49840); experiment: Inhibition of GSK3alpha
Glycogen synthase kinase-3 alpha, sequence (P49840 whole entry): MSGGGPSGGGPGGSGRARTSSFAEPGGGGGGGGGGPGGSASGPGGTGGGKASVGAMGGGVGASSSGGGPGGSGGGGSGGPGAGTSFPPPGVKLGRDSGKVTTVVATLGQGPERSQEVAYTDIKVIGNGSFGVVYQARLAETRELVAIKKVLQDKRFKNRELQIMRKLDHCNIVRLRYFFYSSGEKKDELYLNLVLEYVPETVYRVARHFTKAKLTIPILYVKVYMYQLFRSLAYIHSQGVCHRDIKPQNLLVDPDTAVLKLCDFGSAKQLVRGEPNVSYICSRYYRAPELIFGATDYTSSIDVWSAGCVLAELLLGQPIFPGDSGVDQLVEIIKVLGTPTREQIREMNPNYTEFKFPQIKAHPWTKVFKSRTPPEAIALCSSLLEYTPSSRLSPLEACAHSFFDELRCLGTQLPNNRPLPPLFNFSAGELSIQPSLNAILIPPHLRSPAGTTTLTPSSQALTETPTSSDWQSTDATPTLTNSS

[6] = molecular target: RAC-beta serine/threonine-protein kinase (Homo sapiens, UniProt P31751); experiment: Inhibition of AKT2
Rattus norvegicus [7] = experiment: Cardiovascular activity in spontaneously hypertensive rat assessed as increase in heart rate at 0.3 to 3 mg/kg, po; assay type: ADME, organism-based; set-up: dose 0.3-3 mg/kg, route oral; conditions: in vivo
Procedure, shortened: (§1)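 Compound given by oral gavage: 0.3, 1 and 3 mg/kg to spontaneously hypertensive rats, and 1 mg/kg to DOCA salt-treated hypertensive rats. A vehicle group was run alongside. Heart rate and blood pressure were recorded from immediately after dosing as 10-s averages every 5 min. There were 4-6 animals per dose (5 per group in the legend), and the change was taken from each group's baseline.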

Rattus norvegicus [8] = experiment: Cardiovascular activity in DOCA salt treated rat assessed as increase in heart rate at 1 mg/kg, po; assay type: ADME, organism-based; set-up: dose 1 mg/kg, route oral; conditions: in vivo; procedure, shortened: as §1
Rattus norvegicus [9] = experiment: Antihypertensive activity in rat assessed as reduction of DOCA salt-induced blood pressure at 1 mg/kg, po after 2 hrs; assay type: functional
[10] = molecular target: RAC-alpha serine/threonine-protein kinase (Homo sapiens, UniProt P31749); experiment: Inhibition of AKT1
RAC-alpha serine/threonine-protein kinase, sequence (P31749 whole entry): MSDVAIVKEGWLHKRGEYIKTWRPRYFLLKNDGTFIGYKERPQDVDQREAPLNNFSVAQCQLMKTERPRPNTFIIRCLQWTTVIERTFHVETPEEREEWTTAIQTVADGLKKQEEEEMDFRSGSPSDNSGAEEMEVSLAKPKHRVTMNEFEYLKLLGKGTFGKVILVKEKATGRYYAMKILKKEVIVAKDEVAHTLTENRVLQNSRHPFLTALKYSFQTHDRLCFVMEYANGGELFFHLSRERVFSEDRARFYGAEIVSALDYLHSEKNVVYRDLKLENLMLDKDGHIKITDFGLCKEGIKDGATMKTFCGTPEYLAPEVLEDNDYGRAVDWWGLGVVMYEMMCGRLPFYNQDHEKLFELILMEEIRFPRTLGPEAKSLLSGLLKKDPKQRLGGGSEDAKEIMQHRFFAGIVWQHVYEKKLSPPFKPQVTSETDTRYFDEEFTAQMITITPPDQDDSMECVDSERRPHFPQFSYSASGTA

Rattus norvegicus [11] = experiment: Antihypertensive activity in normotensive Sprague-Dawley rat assessed as reduction of blood pressure at 1 mg/kg, po after 2 hrs; assay type: functional
Rattus norvegicus [12] = experiment: Antihypertensive activity in spontaneously hypertensive rat assessed as reduction of blood pressure at 1 mg/kg, po after 2 hrs; assay type: functional
[13] = molecular target: Mitogen-activated protein kinase 10 (Homo sapiens, UniProt P53779); experiment: Inhibition of JNK3
[14] = molecular target: T1, Inhibitor of nuclear factor kappa-B kinase subunit beta (Homo sapiens, UniProt O14920); experiment: Inhibition of IKK2
T1 sequence (O14920 whole entry): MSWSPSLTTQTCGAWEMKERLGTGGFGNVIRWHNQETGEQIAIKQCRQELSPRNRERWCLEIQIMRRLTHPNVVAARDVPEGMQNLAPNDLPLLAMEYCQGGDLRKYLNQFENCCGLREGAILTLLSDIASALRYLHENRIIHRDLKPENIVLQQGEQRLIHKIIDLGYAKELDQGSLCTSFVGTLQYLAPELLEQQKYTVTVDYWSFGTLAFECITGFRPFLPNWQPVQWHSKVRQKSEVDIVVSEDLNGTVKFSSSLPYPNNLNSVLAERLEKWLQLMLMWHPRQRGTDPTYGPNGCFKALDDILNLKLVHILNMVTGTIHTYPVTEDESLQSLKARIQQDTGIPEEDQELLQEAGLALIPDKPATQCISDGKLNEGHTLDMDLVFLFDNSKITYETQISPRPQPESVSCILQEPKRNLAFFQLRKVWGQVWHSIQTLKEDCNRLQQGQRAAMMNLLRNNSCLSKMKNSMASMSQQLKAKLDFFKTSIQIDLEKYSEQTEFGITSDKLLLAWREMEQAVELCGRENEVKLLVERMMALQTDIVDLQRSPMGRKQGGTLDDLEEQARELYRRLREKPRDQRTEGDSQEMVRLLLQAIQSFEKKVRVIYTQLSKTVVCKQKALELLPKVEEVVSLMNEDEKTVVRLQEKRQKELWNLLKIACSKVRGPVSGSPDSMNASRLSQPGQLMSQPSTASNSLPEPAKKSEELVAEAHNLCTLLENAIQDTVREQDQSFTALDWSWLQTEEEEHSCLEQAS

[15] = molecular target: Ribosomal protein S6 kinase alpha-5 (Homo sapiens, UniProt O75582); experiment: Inhibition of MSK1
[16] = molecular target: Rho-associated protein kinase 2 (Homo sapiens, UniProt O75116); experiment: Inhibition of human ROCK2
Rho-associated protein kinase 2, sequence (O75116 whole entry): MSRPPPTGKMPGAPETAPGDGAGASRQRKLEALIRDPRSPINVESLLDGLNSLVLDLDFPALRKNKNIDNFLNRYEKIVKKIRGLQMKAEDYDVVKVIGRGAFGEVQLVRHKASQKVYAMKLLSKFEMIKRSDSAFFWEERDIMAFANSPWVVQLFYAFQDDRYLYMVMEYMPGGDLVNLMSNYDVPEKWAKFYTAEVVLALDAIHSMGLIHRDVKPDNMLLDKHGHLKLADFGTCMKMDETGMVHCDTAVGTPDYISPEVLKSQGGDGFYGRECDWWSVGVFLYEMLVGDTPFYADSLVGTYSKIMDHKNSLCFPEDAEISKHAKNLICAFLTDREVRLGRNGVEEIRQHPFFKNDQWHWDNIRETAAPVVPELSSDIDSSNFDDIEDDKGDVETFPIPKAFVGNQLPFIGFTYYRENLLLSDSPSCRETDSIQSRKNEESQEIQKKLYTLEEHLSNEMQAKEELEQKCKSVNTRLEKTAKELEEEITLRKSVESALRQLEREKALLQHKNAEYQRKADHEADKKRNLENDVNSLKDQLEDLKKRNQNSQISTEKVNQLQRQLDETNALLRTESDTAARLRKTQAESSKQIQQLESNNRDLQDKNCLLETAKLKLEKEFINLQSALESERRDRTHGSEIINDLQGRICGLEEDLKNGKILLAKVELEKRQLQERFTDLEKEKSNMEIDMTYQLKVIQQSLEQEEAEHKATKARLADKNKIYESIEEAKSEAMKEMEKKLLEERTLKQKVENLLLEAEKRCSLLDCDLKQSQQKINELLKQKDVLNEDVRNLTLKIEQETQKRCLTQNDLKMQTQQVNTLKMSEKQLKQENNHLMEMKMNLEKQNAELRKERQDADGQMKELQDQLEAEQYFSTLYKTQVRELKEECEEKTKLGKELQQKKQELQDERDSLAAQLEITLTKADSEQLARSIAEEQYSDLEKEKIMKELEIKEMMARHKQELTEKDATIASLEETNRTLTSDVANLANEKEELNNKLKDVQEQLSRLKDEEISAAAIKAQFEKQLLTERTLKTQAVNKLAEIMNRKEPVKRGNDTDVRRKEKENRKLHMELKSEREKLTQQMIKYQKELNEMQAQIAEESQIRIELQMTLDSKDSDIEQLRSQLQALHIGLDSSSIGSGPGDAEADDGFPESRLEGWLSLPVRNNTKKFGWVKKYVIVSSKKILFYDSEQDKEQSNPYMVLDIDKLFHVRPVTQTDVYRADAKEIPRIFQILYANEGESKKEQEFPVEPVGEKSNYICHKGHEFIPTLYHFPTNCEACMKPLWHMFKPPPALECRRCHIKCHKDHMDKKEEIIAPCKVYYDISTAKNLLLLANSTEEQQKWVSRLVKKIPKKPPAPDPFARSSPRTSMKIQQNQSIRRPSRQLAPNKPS

[17] = test system: primary macrophages (Homo sapiens); experiment: Antiinflammatory activity in human primary monocyte-derived macrophages assessed as inhibition of LPS-induced IL-6 mRNA expression at 10 uM treated 30 mins before LPS stimulation measured after 18 hrs by Northern blotting
[18] = molecular target: Rho-associated protein kinase 1 (Homo sapiens, UniProt Q13464); experiment: Inhibition of human recombinant N-terminal his-tagged ROCK1 (3-543) expressed in baculovirus infected Sf9 cells using Biotin-Ahx-AKRRLSSLRA-CONH2 substrate and [gamma-33P]ATP after 90 mins by scintillation proximity assay
Rho-associated protein kinase 1, sequence (Q13464 whole entry): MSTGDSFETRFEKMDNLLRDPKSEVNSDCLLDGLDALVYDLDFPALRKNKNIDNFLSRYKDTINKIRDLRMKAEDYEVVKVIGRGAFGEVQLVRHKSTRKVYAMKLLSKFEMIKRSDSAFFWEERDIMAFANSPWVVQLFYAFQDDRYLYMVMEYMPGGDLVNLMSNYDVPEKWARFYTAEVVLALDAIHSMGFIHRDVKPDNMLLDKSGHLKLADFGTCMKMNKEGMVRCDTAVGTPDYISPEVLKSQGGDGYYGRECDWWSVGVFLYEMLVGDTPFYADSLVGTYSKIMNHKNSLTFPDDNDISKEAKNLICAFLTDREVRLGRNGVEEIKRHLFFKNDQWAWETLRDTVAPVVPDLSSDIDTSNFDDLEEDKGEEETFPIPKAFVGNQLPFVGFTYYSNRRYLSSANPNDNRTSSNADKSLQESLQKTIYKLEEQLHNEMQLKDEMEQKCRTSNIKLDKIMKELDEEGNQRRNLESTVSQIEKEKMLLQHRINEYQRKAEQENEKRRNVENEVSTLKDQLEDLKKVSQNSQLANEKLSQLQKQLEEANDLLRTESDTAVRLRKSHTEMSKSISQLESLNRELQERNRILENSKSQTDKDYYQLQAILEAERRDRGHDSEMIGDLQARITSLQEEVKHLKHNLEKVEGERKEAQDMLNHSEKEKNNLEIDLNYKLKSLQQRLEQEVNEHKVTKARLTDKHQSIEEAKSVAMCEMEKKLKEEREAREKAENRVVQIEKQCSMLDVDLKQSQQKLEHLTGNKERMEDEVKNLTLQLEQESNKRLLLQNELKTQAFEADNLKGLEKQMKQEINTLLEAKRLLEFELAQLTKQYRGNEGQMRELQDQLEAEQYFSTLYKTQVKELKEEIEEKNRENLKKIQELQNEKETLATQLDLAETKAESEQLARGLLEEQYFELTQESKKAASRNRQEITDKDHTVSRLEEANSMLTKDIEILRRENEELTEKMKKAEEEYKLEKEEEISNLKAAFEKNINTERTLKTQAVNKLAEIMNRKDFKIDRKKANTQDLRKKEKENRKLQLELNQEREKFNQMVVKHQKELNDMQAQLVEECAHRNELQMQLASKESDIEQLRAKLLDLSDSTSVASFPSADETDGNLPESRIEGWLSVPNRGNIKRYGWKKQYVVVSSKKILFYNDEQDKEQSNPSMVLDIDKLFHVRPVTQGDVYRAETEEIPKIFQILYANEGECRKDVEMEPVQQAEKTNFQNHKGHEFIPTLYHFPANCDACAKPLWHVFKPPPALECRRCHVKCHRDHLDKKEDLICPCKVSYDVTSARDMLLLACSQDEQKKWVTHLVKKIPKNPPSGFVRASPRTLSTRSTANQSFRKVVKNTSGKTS

Aorta = experiment: Vasodilatory activity in Sprague-Dawley rat aorta assessed as reversal of KCl/phenylephrine-induced muscle contraction; assay type: functional, tissue-based

RAC-gamma serine/threonine-protein kinase, sequence (Q9Y243 whole entry): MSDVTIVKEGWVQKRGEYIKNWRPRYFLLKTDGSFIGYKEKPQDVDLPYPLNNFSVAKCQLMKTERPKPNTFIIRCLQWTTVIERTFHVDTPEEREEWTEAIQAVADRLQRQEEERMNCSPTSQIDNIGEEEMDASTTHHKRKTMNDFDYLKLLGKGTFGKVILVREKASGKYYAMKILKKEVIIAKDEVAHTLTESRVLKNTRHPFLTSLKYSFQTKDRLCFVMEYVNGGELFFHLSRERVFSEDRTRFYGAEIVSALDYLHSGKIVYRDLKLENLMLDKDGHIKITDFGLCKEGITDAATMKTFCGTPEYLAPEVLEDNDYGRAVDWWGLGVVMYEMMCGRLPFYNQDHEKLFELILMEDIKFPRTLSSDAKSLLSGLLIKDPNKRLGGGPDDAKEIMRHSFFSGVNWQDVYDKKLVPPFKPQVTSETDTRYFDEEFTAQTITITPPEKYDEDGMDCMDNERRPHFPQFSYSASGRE

| SMILES | IC50 [1] [nM] | IC50 [2] [nM] | IC50 [3] [nM] | IC50 [4] [nM] | IC50 [5] [nM] | IC50 [10] [nM] | IC50 [13] [nM] | IC50 [14] [nM] | IC50 [16] [nM] | IC50 [18] [nM] | Activity (Rattus norvegicus [7]) | inhibition [17] | further results |
| --- | --- | --- | --- | --- | --- | --- | --- | --- | --- | --- | --- | --- | --- |
| CCn1c(-c2nonc2N)nc2cnccc21 | – | – | – | – | – | – | – | – | < 10 | < 10 | – | Active | – |
| C[C@@H](N)[C@H]1CC[C@H](C(=O)Nc2ccncc2)CC1 [Y-27632] | – | – | – | – | – | – | – | – | – | – | Dose-dependent effect | – | IC50 (Aorta): 1400 nM |
| CCn1c(-c2nonc2N)nc2cncc(-c3ccc(CN)cc3)c21 | – | – | – | – | – | – | – | – | < 10 | < 10 | – | Active | – |

Further lines, with some results ahead:

| IC50 [1] [nM] | IC50 [2] [nM] | IC50 [3] [nM] | IC50 [4] [nM] | IC50 [5] [nM] | IC50 [10] [nM] | IC50 [13] [nM] | IC50 [14] [nM] | IC50 [16] [nM] | IC50 [18] [nM] | SMILES | Activity (Rattus norvegicus [7]) | inhibition [17] | further results |
| --- | --- | --- | --- | --- | --- | --- | --- | --- | --- | --- | --- | --- | --- |
| 1290 | > 10000 | 7000 | 35 | 9100 | 324 | > 10000 | > 10000 | – | – | CCn1c(-c2nonc2N)nc2cncc(C(=O)N3CC[C@H](N)C3)c21 | Dose-dependent effect | – | IC50 [6]: 1950 nM; Activity (Rattus norvegicus [8]): Toxic; Activity (Rattus norvegicus [9]): 40 mmHg; Activity (Rattus norvegicus [11]): 12 mmHg; Activity (Rattus norvegicus [12]): 40 mmHg |
| 1510 | > 10000 | 3500 | 132 | 1260 | 955 | > 10000 | > 10000 | – | – | CCn1c(-c2nonc2N)nc2cnc(Oc3cccc(NC(=O)c4ccc(OCCN5CCOCC5)cc4)c3)cc21 [GSK-269962A] | Dose-dependent effect | – | IC50 [15]: 49 nM |
